This is a sample that favours compounds with a hit; in the whole collection about 0.95% have one here.
NCF1 inh = p47phox/p22phox peptide binding inhibitors, primary screen, biochemical, uHTS, NADPH oxidase regulatory subunit. Neutrophil cytosol factor 1 (Homo sapiens), P14598. 220,000 compounds, 0.53% hits. fluorescence polarization, 2 h. inhibition, % at 24.7 µM;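 active = inhibition above about 30%, limit read from the data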;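 note: 0% = p47phox with labelled peptide and 100% = labelled peptide alone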
Arbovirus anti = antivirals against arbovirus infection, primary screen, cell-based, full library, 10K replicate subset. arbovirus infection cell-based antiviral screen. inhibition, % at 10 µM. 200,000 compounds, 0.37% hits. AID 1251, 2008; in the data active = inhibition above about 30%
Furin inh = human furin inhibitors, primary screen, biochemical, fluorescence intensity; P09958; inhibition, % at 20 µM or 30 µM; 220,000 compounds, 0.061% hits; purified furin, fluorogenic substrate cleavage; in the data active = inhibition above about 25%
Target sequence (P09958 108-714 limits assumed): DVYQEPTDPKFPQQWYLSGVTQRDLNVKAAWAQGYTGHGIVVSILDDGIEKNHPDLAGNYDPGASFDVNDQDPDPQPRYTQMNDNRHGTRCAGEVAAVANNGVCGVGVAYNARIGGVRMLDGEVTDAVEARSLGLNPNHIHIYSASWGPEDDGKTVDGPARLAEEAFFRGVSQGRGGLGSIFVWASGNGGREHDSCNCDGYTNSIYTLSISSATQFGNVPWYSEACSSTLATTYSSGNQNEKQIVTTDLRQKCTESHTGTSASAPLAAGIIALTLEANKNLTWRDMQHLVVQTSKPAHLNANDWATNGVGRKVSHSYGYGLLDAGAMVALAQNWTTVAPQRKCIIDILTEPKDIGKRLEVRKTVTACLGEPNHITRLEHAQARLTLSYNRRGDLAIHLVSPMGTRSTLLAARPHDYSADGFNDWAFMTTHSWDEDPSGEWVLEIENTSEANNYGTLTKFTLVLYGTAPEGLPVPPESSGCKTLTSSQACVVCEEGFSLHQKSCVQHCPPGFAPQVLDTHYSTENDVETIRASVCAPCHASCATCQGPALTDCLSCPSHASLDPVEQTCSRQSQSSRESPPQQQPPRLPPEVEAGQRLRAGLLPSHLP
HSV augment = enhancers of HSV replication in host cells, fold increase, host cell viability; maximum fold increase; 220,000 compounds, 0.005% hits; HSV replication augmentation in cells; in the data active = maximum fold increase above about 1.5; tested in PC3 cells
ABCB1 block = ABCB1 efflux pump inhibitors, primary screen, cell-based, multiplex, flow cytometry, ABCG2 counter-screen. CCRF-Adr cells, JC-1 efflux. ATP-dependent translocase ABCB1 (Homo sapiens), P08183. 190,000 compounds, 0.067% hits. AID 1326, 2008. inhibition, % at 6.6 µM; in the data active = inhibition above about 40%;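 note: 0% = vehicle and 100% = reference inhibitor; higher value means more JC-1 retained so stronger ABCB1 efflux block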
ABCG2 inh = ABCG2 efflux pump inhibitors, primary screen, multiplex with ABCB1, IgMXP3 cells, flow cytometry. JC-1 efflux. inhibition, % at 6.6 µM. Broad substrate specificity ATP-binding cassette transporter ABCG2 (Homo sapiens), Q9UNQ0. 190,000 compounds, 0.1% hits;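 active = inhibition above 80%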;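 note: 0% = DMSO and 100% = nicardipine control wells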
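Measure – % inhibition of efflux relative to nicardipine and DMSO · Test system – ABCG2 IgMXP3 and barcoded ABCB1 CCRF-Adr cell mix · Control set – nicardipine as high control, DMSO as low control · Compound – one concentration, 6.6 µM final · Signal – flow cytometry of retained JC-1 fluorescence · Timing – 10 min exposure at 25 °C with rotation, no wash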
Starred values were filed as active, the others as inactive; i = inactive; ? = inconclusive; / = no result given; + = active, no number.

SMILES	NCF1 inh	Arbovirus anti	Furin inh	HSV augment	ABCB1 block	ABCG2 inh
O=C(NC1CCN(Cc2ccccc2)CC1)c1cccc(S(=O)(=O)Nc2cc(C(F)(F)F)ccc2Cl)c1	-10.7	32.8*	-16.9	/	-0.2	-0.5
CCc1nc(C)cc2c1sc1ccccc12	1.0	/	-7.5	i	/	/
CCOC(=O)c1c(-c2ccccc2)csc1NC(=S)N(CC)CC	1.2	37.3*	-13.1	i	0.0	5.8
O=C(Nc1ccc(Nc2ccncc2)cc1)c1ccc([N+](=O)[O-])cc1	1.7	/	-4.2	i	/	/
CCCc1c(-c2ccc(O)cc2)nn(-c2ccc(O)cc2)c1-c1ccc(O)cc1	-16.0	/	-6.4	i	/	/
COc1ccc(C(=O)NCC(=O)OCC(=O)N2CCc3ccccc32)cc1	6.9	6.5	-11.3	i	0.7	1.1
CN(C)C(=O)C1Cc2ccccc2CN1S(=O)(=O)c1cccs1 (stereo not drawn)	-13.6	-0.7	-10.7	i	-0.1	8.6
CCn1cc(/C=N\NC(=O)Cc2ccc([N+](=O)[O-])cc2)c(C)n1	-13.7	3.4	-20.5	i	1.1	34.7
Cc1ccc(C(c2nnnn2CS(=O)(=O)c2ccc(C)cc2)N2CCCC2)cc1 (stereo not drawn)	39.1*	-0.2	-38.5	i	3.5	1.2
COCC(=O)N(C)c1nnc(-c2ccc([N+](=O)[O-])cc2)s1	35.0*	9.5	8.9	i	0.1	2.2
Cn1c(CSCc2ccc(Cl)cc2)n[nH]c1=S	2.5	3.9	-23.9	i	0.0	0.0
COc1ccc2cc(-c3cc(C(=O)O)c4ccccc4n3)ccc2c1	-1.9	34.2*	0.8	i	-0.8	-1.7
O=C(c1cccnc1)N1CCN(C/C=C/c2ccccc2)CC1	-16.5	1.9	-26.3	i	0.9	7.5
CC(=O)Nc1ccc(NC(=O)COC(=O)c2ccccn2)cc1	2.8	0.4	-13.7	i	-0.7	2.4
CCOc1ccc(N=Nc2c(=O)[nH]n3c(=O)c4c([nH]c23)CCCC4)cc1	-31.9	59.6*	0.4	i	0.2	-0.1
CC(C)NC(=O)CC1C(=O)NCCN1CC(c1ccccc1)c1ccccc1 (stereo not drawn)	7.4	4.9	-9.1	i	-0.8	-1.6
O=C1CC(N2CCc3ccccc32)C(=O)N1c1ccc(F)cc1 (stereo not drawn)	-4.7	-11.7	-30.3	i	0.4	2.0
C=CCn1c(SCC(=O)c2[nH]c(C)c(C(=O)OC)c2C)nc2scc(-c3ccc(OC)c(OC)c3)c2c1=O	35.6*	-39.1	-16.2	i	3.6	17.5
CCSc1nnc(COc2ccccc2)n1CC	-9.2	/	-21.1	i	/	/
COc1cccc(OC)c1C(=O)NC(C)C12CC3CC(CC(C3)C1)C2 (stereo not drawn)	3.8	43.1*	-0.3	i	0.4	2.5
Cc1ccc(-c2nnc(Oc3ccc(NC(=O)c4ccccc4)cc3)c3ccccc23)cc1	42.5*	-36.5	-14.8	i	0.3	8.2
CNc1ccccc1C(C)(C)c1cc(-c2cccc(OC)c2)no1	-147.6	31.9*	-16.4	i	0.3	0.9
Cc1nnc(SCC(=O)N2CCc3ccccc32)s1	-9.6	39.3*	-6.6	i	42.9*	4.8
Clc1cccc(-c2cc3nc4c(c(NCc5ccco5)n3n2)CCCC4)c1	-16.3	33.7*	-5.5	i	-0.3	28.1
COC(=O)[C@@H](N)CS	-6.5	5.1	-8.5	i	-0.4	-0.5
SMILES	NCF1 inh	Arbovirus anti	Furin inh	HSV augment	ABCB1 block	ABCG2 inh
Cc1cc2nc3n(c2cc1C)CC1CC(C(=O)NCc2ccco2)N(C)C31 (stereo not drawn)	-18.0	/	-27.2	i	/	/
CC(=O)NS(=O)(=O)c1ccc(Nc2ccc([N+](=O)[O-])c3nonc23)cc1	-141.0	/	8.6	?	/	/
CC(C)CSC1=NSC2=NC(=O)/C(=C\c3cccs3)C(=N)N12	-29.1	48.4*	-2.9	i	-1.9	-4.1
CCOc1cc(/C=N/NC(=O)Nc2ccccc2)ccc1O	74.9*	-1.8	-20.6	i	1.1	16.9
c1ccc(-c2nc(N3CCN(c4ccccc4)CC3)nc(-n3ccnc3)n2)cc1	58.0*	0.6	-21.7	i	4.6	36.0
CC1(C)CC(=O)C(C=Nc2ccncc2)=C(O)C1	/	/	-8.3	i	/	/
CCCCC(=O)Nc1ccc(C(N)=O)cc1	-7.2	4.8	-22.1	i	1.0	24.5
Cc1ccccc1SCCNC(=O)CCc1ccccc1	-3.0	-2.0	-4.0	i	0.3	11.2
O=C(Nc1nc(-c2ccccc2)cs1)c1ccco1	-15.1	/	-3.0	i	/	/
CC1CCN(c2ccc(C(=O)O)cc2NS(=O)(=O)c2ccc(Br)cc2)CC1	-4.9	1.7	1.0	i	-0.4	-1.0
CCOC(=O)C1C(=O)NC(c2ccccc2)=NC1c1cccc(Br)c1 (stereo not drawn)	4.8	1.9	-13.3	i	0.2	1.6
C=CCn1c(SC(C)C(N)=O)nc2sc(CC)cc2c1=O (stereo not drawn)	-4.7	32.1*	-9.6	i	0.4	1.6
Cc1ccc(NC(=O)N(Cc2ccco2)Cc2cc3cc(C)cc(C)c3nc2Cl)cc1	160.1*	-8.5	-9.3	/	1.1	5.0
CCCC(=O)NC(c1ccc(OC)c(OC)c1)c1cc(Cl)c2cccnc2c1O (stereo not drawn)	-6.5	-15.0	-33.3	i	1.1	5.6
CCCCn1c(O)c(N=NC(=O)c2ccco2)c2ccccc21	-17.5	-10.3	-28.1	i	5.1	22.9
Cc1nnc(NC(=O)CCNC(=O)c2ccccc2Cl)s1	-9.9	18.5	-23.7	i	0.0	-0.2
CC[n+]1c(C)cc2c(sc3ccccc32)c1C	33.5*	4.8	-0.6	i	1.4	2.2
OCCNc1nc(Nc2ccc(Br)cc2)nc2ccccc12	-33.1	-26.6	-22.3	i	0.2	0.4
O=C(Nc1scc(-c2ccccc2)c1C(=O)O)c1ccco1	-2.6	42.5*	3.0	i	0.1	0.7
COc1ccc(CN2C(=O)c3ccccc3C2C(=O)NC2CCC(C)CC2)c(OC)c1 (stereo not drawn)	-7.0	13.8	-27.2	i	2.7	3.8
Cc1ccc(C)c(N2CCN(C(=O)Cc3ccc(-n4c(=O)[nH]c5ccsc5c4=O)cc3)CC2)c1	-7.0	36.3*	-9.0	i	0.8	17.2

Screening results: PubChem, several laboratories
